Screening results from PubChem BioAssay.
Hits are enriched below; roughly 3.4% of the tested compounds scored in any of these assays.
p97 inhibitor – human p97 ATPase inhibition | P55072 | recombinant p97 ATPase, Kinase-Glo ATP luminescence, 3 h | inhibition, % at 8 µM | 220,000 tested, 0.42% active; in the data active means inhibition above about 15%;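 further: 0% = DMSO vehicle and 100% = wells lacking enzyme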
MDM2 E3 inh – inhibitors of human Mdm2 E3 ubiquitin ligase; AID 1230; cell-based MDM2 ubiquitination luciferase reporter, 2 h; 0 = plate control, 100 = twice control, blank-subtracted; signal enhancement, % at 5 µM; 210,000 tested, 0.11% active; Q00987;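 active means signal enhancement of 30% or more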;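 further: luminescence tracks abundance of the self-degrading MDM2-luciferase fusion protein; higher signal means inhibition of MDM2 E3 ligase activity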
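test system = mammalian cells stably expressing self-ubiquitinating, self-degrading MDM2 E3–luciferase fusion | quantity = 2000 cells/well | incubation = cell settling 4 h, compound treatment 2 h, both 37 °C | signal = luminescence with SteadyLite reagent, 15 min at room temperature | evaluation = % enhancement relative to plate controls after blank subtraction | benchmarks = plate controls and plate blanks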
ROMK mod – human ROMK K+ channel modulation, primary screen; 130,000 tested, 2% active; Tet-inducible ROMK, thallium flux fluorescence; actives lie on both sides; P48048; B-score at 10 µM; AID 1918;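 active means signal ratio slope over the read window, or its plate-corrected B-score, at least 3 SD from the plate mean, either direction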;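 further: B-score of the F/F0 ratio slope over 7 to 12 s after thallium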
Redox H2O2 prof – compounds producing H2O2 with reducing agent – biochemical, NIH compound library profiling, artefact control for MLSCN library redox annotation, primary screen | 200,000 tested, 0.03% active | DTT-dependent redox cycling H2O2, phenol red/HRP absorbance; 100% = 100 µM peroxide control, 0% = buffer | activation, % at 10 µM | AID 878;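 active means activation of at least 50% relative to the plate's high and low controls in the primary single-dose screen; inactive means activation below 50%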;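 further: compound incubated with DTT at 0.8 mM final as the reducing agent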
Cl transport mod – KCC2 (human) Cl- transport modulation; Q9H2X9; KCC2 cells, thallium flux FluoZin-2 fluorescence; B-score of Tl+ flux slope (higher = more flux/activation; lower = inhibition) at 10 µM; 190,000 tested, 2.2% active;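 active means thallium flux slope and its plate-corrected score both differing from the plate sample mean at a set confidence after two filtering rounds, in either direction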;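 further: slope of fluorescence scaled to starting intensity during 10 to 20 s after thallium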
Target sequence (Q9H2X9 whole entry, looked up): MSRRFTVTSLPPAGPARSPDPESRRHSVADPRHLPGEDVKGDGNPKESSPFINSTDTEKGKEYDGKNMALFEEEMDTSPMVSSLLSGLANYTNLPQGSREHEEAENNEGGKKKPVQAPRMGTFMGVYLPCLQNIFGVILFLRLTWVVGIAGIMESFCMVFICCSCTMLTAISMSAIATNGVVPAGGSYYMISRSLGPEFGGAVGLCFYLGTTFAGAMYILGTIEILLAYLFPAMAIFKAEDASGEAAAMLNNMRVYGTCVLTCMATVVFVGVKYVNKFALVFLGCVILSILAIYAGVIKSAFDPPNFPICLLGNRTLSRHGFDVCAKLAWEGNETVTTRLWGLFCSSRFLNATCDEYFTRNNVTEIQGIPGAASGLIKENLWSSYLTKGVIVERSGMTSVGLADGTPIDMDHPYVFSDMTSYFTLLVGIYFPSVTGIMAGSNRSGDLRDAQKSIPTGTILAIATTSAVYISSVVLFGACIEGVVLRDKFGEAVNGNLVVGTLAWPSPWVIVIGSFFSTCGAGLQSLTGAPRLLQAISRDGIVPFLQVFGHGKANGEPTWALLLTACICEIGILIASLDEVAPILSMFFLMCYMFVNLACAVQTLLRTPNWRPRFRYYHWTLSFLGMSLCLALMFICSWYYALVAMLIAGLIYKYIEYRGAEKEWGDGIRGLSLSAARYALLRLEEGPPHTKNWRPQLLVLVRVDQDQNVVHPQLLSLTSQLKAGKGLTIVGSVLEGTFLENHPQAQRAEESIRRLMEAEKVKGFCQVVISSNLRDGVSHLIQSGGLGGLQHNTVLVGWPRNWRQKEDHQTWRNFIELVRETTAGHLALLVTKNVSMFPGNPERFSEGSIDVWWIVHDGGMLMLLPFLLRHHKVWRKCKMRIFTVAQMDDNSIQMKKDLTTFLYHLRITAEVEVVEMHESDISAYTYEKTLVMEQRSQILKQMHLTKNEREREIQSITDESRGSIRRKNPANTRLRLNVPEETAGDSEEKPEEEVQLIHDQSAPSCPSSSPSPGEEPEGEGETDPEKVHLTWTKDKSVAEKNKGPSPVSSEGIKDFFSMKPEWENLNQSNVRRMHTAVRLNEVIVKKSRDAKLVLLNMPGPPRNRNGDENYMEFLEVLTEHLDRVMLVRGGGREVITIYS
PKD1 inh – blocks activity of human protein kinase D1; PKD1 kinase fluorescence polarization assay; inhibition, % (test concentration not listed); 200,000 tested, 0.056% active; in the data active means inhibition above about 50%
KCC2 secondary – KCC2 (human) modulation, secondary assay. shares compounds with Cl transport mod. HEK293-KCC2, thallium flux, FluoZin2 fluorescence; stronger effect = higher value. normalised thallium flux (F/F0 slope) at 10 µM. 3,700 tested, 15% active;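 active means thallium flux slope above the same plate's solvent-only control mean plus 3 SD; inconclusive means the two replicate wells disagree; inactive means no significant difference from solvent-only control wells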
KCC2 bumet counter – thallium flux despite bumetanide block in KCC2 cells, secondary assay 3 | shares compounds with Cl transport mod | HEK293-KCC2 + bumetanide/ouabain, thallium flux FluoZin2; stronger effect = higher value | normalized thallium flux at 10 µM | 3,700 tested, 49% active | AID 1714;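 active means thallium entry rate above the same plate's blocked-transporter control wells by more than 3 SD; inconclusive means the two repeat wells disagree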;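 further: raw slope of fluorescence over initial fluorescence between 10 and 20 s after thallium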
KCC2 secondary2 – confirmation of human KCC2 transport modulators; 3,700 tested, 23% active; shares compounds with Cl transport mod; HEK293-KCC2, thallium flux FluoZin2 fluorescence; actives lie on both sides; F/F0 rise rate, 10–20 s post-thallium; normalized thallium flux at 10 µM;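 active means thallium flux slope more than 3 SD above or below the plate's solvent-only control mean, mostly below; inconclusive means the two repeat wells disagreed; inactive means no significant shift from solvent-only controls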;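 further: raw slope with 0.1% DMSO as baseline and bumetanide as block control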
HEK293 Tl flux – acts in parental HEK cells, KCC2 counter-screen | 3,700 tested, 46% active | AID 1716 | shares compounds with Cl transport mod | HEK293 parental cells, thallium flux FluoZin2, ouabain; baseline-ratio fluorescence slope, 10–20 s after thallium | thallium flux rate (normalised fluorescence) at 10 µM;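 active means thallium flux rate significantly above the same plate's solvent-only control wells, beyond their mean plus 3 SD; inconclusive means the two replicate wells gave conflicting results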
KCC2 ouabain – modulates human KCC2 on retest with ouabain; shares compounds with Cl transport mod; HEK293-KCC2, thallium flux FluoZin2 fluorescence; bidirectional: low = inhibitor, high = activator; raw Tl+ flux slope (below DMSO = inhibition, above = activation) at 10 µM; 3,700 tested, 48% active;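 active means thallium flux slope beyond 3 SD from same-plate DMSO control mean in most replicates, usually higher, sometimes lower; inconclusive means repeat tests gave conflicting results; inactive means no significant difference from controls in most replicates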;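 further: slope of initial-normalized fluorescence between seconds 10 and 20 after thallium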
HEK counter2 – parental HEK flux effect, counter-screen 2. shares compounds with Cl transport mod. HEK293 parental, thallium flux FluoZin-2 fluorescence slope. thallium flux slope at 10 µM. 3,700 tested, 33% active;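 active means thallium flux slope above the same plate's solvent-control mean plus 3 SD in both duplicate wells; inconclusive means duplicate wells that disagreed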;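 further: run without ouabain in cells lacking the KCC2 cotransporter; slope of fluorescence scaled to its starting value between 10 and 20 s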
The depositor's hits bear a star; ? = inconclusive; nt = no result given.

SMILES	p97 inhibitor	MDM2 E3 inh	ROMK mod	Redox H2O2 prof	Cl transport mod	PKD1 inh	KCC2 secondary	KCC2 bumet counter	KCC2 secondary2	HEK293 Tl flux	KCC2 ouabain	HEK counter2
CCc1ccc(NC(=S)NC(=O)c2c(-c3ccccc3Cl)noc2C)cc1	-0.1	1.7	-0.828	nt	16.4*	nt	0.00547	0.0271*	0.0403*	0.0277*	0.0318*	0.0171*
CC(C)c1ccc(/C=N/NC(=O)c2ccccc2Cl)cc1	3.2	-1.1	nt	-1.5	-4.43*	0.5	0.00541	0.00501	0.0237*	0.00715	?	0.0101
CCOC(=O)CCn1c(=S)n(CCC(=O)OCC)c2ccccc21	-2.2	-9.4	0.497	nt	-0.75	nt	nt	nt	nt	nt	nt	nt
Cc1cc(NC(=O)CN(C)C)c([N+](=O)[O-])cc1C	1.0	-10.5	-0.0227	-1.5	0.138	3.0	nt	nt	nt	nt	nt	nt
CCOC(=O)C1CCCN(C(=O)c2cc3nc(-c4cccc(OC)c4)cc(C(F)(F)F)n3n2)C1 (centres undefined)	4.2	-92.6	nt	-0.6	nt	2.0	0.00696	0.00438	0.0294	0.00734	0.0199	0.0103
O=C(Cc1cccs1)N/N=C/C=C\c1ccccc1[N+](=O)[O-]	7.1	4.7	0.107	0.2	-0.168	2.4	nt	nt	nt	nt	nt	nt
Cc1ccc(CNC(=O)CSCc2cccc(F)c2)cc1	3.5	-5.8	0.0588	0.0	-0.555	-9.0	nt	nt	nt	nt	nt	nt
COn1cnnc1-c1ccccc1	2.7	-7.8	0.0522	-1.2	nt	-9.7	0.00649	0.0046	0.0313	0.00757	0.0175	0.01
CCOC(=O)C1=C(O)CSC1=Nc1cccc2ccccc12	3.2	0.8	-0.872	-0.2	-2.11	-8.8	nt	nt	nt	nt	nt	nt
N#C/C(=N\Nc1ccccc1Cl)C(=O)c1ccccc1	2.0	-2.6	nt	-3.6	-4.36*	-13.7	0.0065	0.00483	0.0298	?	0.0155*	0.00989
O=C(CN(Cc1ccccc1)S(=O)(=O)c1ccc2c(c1)OCCO2)Nc1ccc2c(c1)OCCO2	1.9	-12.5	nt	-0.9	nt	-1.3	0.0066	0.00408	0.025*	0.00622*	?	0.00932
COc1ccc(N2C(=O)C(OC(C)=O)C2c2ccc(C)cc2)cc1 (centres undefined)	-4.5	-10.2	1.25	-1.2	0.00903	4.8	nt	nt	nt	nt	nt	nt
CCCn1c(SCC(N)=O)nc2c(c1=O)C1(CCCC1)Cc1ccccc1-2	-1.9	-7.5	-1.88	-0.1	nt	-2.6	0.0132*	0.031*	0.0363	0.0169*	?	0.0123*
CCCCCCCC(=O)NNC(=O)c1c(O)c2ccccc2n(CCC)c1=O	-1.4	-10.5	nt	-0.8	nt	-0.3	nt	nt	nt	nt	nt	nt
c1ccc(-c2ccc(-c3nc(-c4cccnc4)no3)cc2)cc1	4.0	-38.9	nt	-0.2	-1	-4.8	nt	nt	nt	nt	nt	nt
Cc1ccc(C(=O)/C=C2/NC(=O)CS2)cc1	0.9	-3.8	0.199	3.8	0.87	-10.3	nt	nt	nt	nt	nt	nt
COc1ccc(CCn2c(O)cc3nn(-c4nc5ccccc5s4)c(=O)c-3c2C)cc1	-7.8	-9.2	nt	nt	3.7*	nt	0.00699	0.00768*	0.0301	0.0101*	0.0211	?
O=c1/c(=C/c2ccc(O)c([N+](=O)[O-])c2)sc2nc3ccccc3n12	7.4	-20.6	1.05	-2.0	-3.7*	5.5	0.0058	0.00495	0.0312	0.00782	0.0174	0.0104
CN(C)CCCN1C(=O)c2oc3ccc(Cl)cc3c(=O)c2C1c1cccnc1 (centres undefined)	4.7	-7.8	nt	-0.3	3.73*	-9.8	0.00939	0.0155*	0.034	0.00989*	?	0.0108
O=C(Oc1c(-c2ccccc2)c(=O)n2c3c(cccc13)CC2)c1ccccc1	-6.0	-9.2	nt	nt	-4.38*	nt	0.0142	0.00351	0.0273	0.00537*	0.0132*	0.00724*
CS(=O)(=O)N(CC(=O)N1CCN(c2ccc(F)cc2)CC1)c1ccc(F)c(Cl)c1	0.3	-19.0	-0.0561	0.3	-4.44*	-0.5	?	0.00679	0.0277*	0.00752	0.0163*	0.011
N#CC(C#N)=C(Nc1ccc(F)cc1)SCc1cccc(Br)c1	-3.6	-38.8	-1.77	0.2	-3.69*	-1.4	0.00654	?	?	0.00963*	0.0146*	0.0106
Oc1cccc2cnccc12	3.8	nt	nt	nt	1.17	nt	nt	nt	nt	nt	nt	nt
O=c1ccc(/C=C/c2ccccc2)nn1Cc1ccc(Cl)cc1Cl	0.1	-15.3	-0.556	0.4	nt	2.6	nt	nt	nt	nt	nt	nt
O=S(=O)(c1ccc(Cl)cc1)N(CCCN1CCOCC1)Cc1cccs1	2.5	-13.9	-0.402	0.0	nt	-0.6	0.0169	0.00417	0.029	?	0.015	0.00991
SMILES	p97 inhibitor	MDM2 E3 inh	ROMK mod	Redox H2O2 prof	Cl transport mod	PKD1 inh	KCC2 secondary	KCC2 bumet counter	KCC2 secondary2	HEK293 Tl flux	KCC2 ouabain	HEK counter2
CC1CCCC(NC(=O)CCC(=O)c2ccc(F)cc2)C1C (centres undefined)	-4.0	-19.8	nt	nt	-3.98*	nt	0.00641	0.00526	0.0304	0.00701	0.0181	0.00962
CCOC(=O)C1=C(c2ccccc2)NC(=O)NC1c1ccc(OC)c(OC)c1 (centres undefined)	1.4	-8.2	0.101	0.1	-0.59	-8.2	nt	nt	nt	nt	nt	nt
CCOC(=O)N1CCN(C(=O)CCCn2c(=S)[nH]c3ccc(Br)cc3c2=O)CC1	-1.7	0.4	nt	-16.5	8.69*	-2.0	0.00778	0.00892*	0.0269	0.00974*	0.0202	0.0106
Cc1oc(-c2nc3ccccc3n2C)cc1C(=O)c1ccccc1	-6.0	-69.6	nt	2.6	-2.94*	-8.3	0.0063	0.00509	0.0316	0.00363	0.0144*	0.0113
O=C(NC(=S)Nc1nc2ccc(F)cc2s1)c1ccco1	7.5	0.3	0.92	-0.5	40.7*	-2.8	?	0.128*	0.0966*	0.0917*	0.112*	0.0886*
CCOC(=O)Cc1csc(NC(=O)Cc2ccccc2)n1	1.0	-17.5	-0.0267	-0.1	-0.28	-7.2	nt	nt	nt	nt	nt	nt
O=C(CSc1nnc(-c2ccc(O)cc2)n1Cc1ccco1)N1CCc2ccccc2C1	0.8	-16.2	nt	1.8	-3.7*	-0.6	0.00711	0.00403	0.0231*	0.00686	0.0133*	0.00995
